Laboratory results as given in ChEMBL document CHEMBL2407048, “Novel synthetic acridine derivatives as potent DNA-binding and apoptosis-inducing antitumor agents” (Bioorg Med Chem, 2013).
The source made the active and inactive calls. The calls are words filed in the database; no cut-off is given here.

Assays:
[1] = tested on: HepG2; assay: Cytotoxicity against human HepG2 cells assessed as growth inhibition after 48 hrs by MTT assay; assay type: functional, cell-based; conditions: HepG2, 48 h
Method in brief: (§1)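 K562 (RPMI-1640) or HepG-2 (DMEM) cells in 10% FBS with penicillin/streptomycin at 37 °C, 5% CO₂. Seeded at 1.5×10^5 cells/mL and treated 48 h at various concentrations. MTT (5 mg/mL) added for 4 h, formazan dissolved in DMSO, absorbance read at 490 nm. IC50 reported.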

[2] = tested on: DNA; assay: Binding affinity to calf thymus DNA by fluorescence spectroscopic analysis; assay type: nucleic-acid assay; conditions: Bos taurus
Method in brief: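 Compound at 50 μM final in Tris–HCl buffer pH 7.0 (10 mM Tris, 10 mM NaCl), titrated with ct DNA at 0 to 6 μM final. Emission excited at 420 nm with a xenon arc lamp. Quenching constant Kq derived from a Stern–Volmer plot, F0/F = 1 + Kq[Q].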

[3] = tested on: K562; assay: Cytotoxicity against human K562 cells assessed as growth inhibition after 48 hrs by MTT assay; assay type: functional, cell-based; conditions: K562, 48 h; method in brief: as §1
[4] = target: T1, DNA topoisomerase 1 (Homo sapiens) (UniProt P11387); assay: Inhibition of human recombinant DNA topoisomerase-1 assessed as relaxation of pBR322 DNA at 25 uM after 30 mins by agarose gel electrophoresis
T1 sequence (whole entry): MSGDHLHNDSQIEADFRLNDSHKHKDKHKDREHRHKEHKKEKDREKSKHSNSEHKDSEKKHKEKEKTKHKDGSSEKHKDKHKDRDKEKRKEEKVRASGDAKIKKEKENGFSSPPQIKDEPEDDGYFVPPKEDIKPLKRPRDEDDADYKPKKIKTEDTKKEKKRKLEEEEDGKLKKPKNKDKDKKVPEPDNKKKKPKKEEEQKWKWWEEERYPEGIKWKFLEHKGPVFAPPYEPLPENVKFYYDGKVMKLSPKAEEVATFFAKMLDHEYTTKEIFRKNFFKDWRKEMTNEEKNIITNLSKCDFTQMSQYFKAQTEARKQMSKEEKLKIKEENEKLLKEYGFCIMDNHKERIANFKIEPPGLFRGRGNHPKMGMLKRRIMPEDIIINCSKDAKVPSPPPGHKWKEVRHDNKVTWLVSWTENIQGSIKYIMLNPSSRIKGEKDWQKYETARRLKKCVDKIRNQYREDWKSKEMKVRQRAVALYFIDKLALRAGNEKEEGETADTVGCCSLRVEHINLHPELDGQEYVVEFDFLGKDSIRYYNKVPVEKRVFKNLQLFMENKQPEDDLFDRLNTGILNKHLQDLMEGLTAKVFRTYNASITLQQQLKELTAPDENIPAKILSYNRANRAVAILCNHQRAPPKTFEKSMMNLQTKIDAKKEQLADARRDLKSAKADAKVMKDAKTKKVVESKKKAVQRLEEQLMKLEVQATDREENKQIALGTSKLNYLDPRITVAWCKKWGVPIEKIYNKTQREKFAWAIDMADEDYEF

[5] = tested on: K562; assay: Induction of apoptosis in human K562 cells assessed as increase in Bax level at 2.5 uM after 48 hrs by Western blot analysis; assay type: functional, cell-based
Method in brief: (§2)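 K562 cells in 6 cm dishes treated 48 h at several concentrations, then lysed on ice 0.5 h and spun at 20,000g. Protein measured by BCA, run on 15% SDS-PAGE and transferred to PVDF. Membrane blocked in 5% BSA/TBS with Na₃VO₄ and NaF, primary antibody 2 h at room temperature, chemiluminescent detection of cleaved caspase-3/7/9, BAX and BCL-XL.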

[6] = tested on: DNA; assay: Binding affinity to calf thymus DNA after 5 mins by UV-vis absorption spectroscopic analysis; assay type: nucleic-acid assay; conditions: Bos taurus
Method in brief: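 ct DNA (purity A260:A280 1.86; concentration per mole phosphate from ε260 6600 M⁻¹ cm⁻¹) titrated into 50 μM compound in 10 mM Tris, 10 mM NaCl, pH 7.0. DNA 0–10 μM. Incubated 5 min, UV-vis absorption recorded in a 1.0 cm quartz cell. Kb taken as the slope-to-intercept ratio of [DNA]/(εa−εf) plotted against [DNA].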

[7] = tested on: K562; assay: Induction of apoptosis in human K562 cells assessed as early apoptotic cells at 2.5 uM after 48 hrs by annexin V-FITC/propidium iodide staining-based flow cytometric analysis (reference value: 2.1%); assay type: functional
[8] = tested on: K562; assay: Induction of apoptosis in human K562 cells after 48 hrs by annexin V-FITC/propidium iodide staining-based flow cytometric analysis; assay type: functional, cell-based
[9] = tested on: K562; assay: Induction of apoptosis in human K562 cells assessed as early apoptotic cells at 1 uM after 48 hrs by annexin V-FITC/propidium iodide staining-based flow cytometric analysis (reference value: 2.1%); assay type: functional
[10] = tested on: K562; assay: Induction of apoptosis in human K562 cells assessed as caspase-7 cleavage at 2.5 uM after 48 hrs by Western blot analysis; assay type: functional, cell-based; method in brief: as §2
[11] = tested on: K562; assay: Induction of apoptosis in human K562 cells assessed as decrease in BCL-XL level at 2.5 uM after 48 hrs by Western blot analysis; assay type: functional, cell-based; method in brief: as §2
[12] = tested on: K562; assay: Induction of apoptosis in human K562 cells assessed as late apoptotic cells at 0.5 uM after 48 hrs by annexin V-FITC/propidium iodide staining-based flow cytometric analysis (reference value: 1.22%); assay type: functional
[13] = tested on: K562; assay: Induction of apoptosis in human K562 cells assessed as late apoptotic cells at 1 uM after 48 hrs by annexin V-FITC/propidium iodide staining-based flow cytometric analysis (reference value: 1.22%); assay type: functional
[14] = tested on: K562; assay: Induction of apoptosis in human K562 cells assessed as late apoptotic cells at 2.5 uM after 48 hrs by annexin V-FITC/propidium iodide staining-based flow cytometric analysis (reference value: 1.22%); assay type: functional
[15] = tested on: DNA; assay: Effect on calf thymus DNA conformation at 40 to 80 uM by CD spectra analysis; assay type: nucleic-acid assay; conditions: Bos taurus
Method in brief: (§3)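 CD spectra of ct DNA (40 μM) with compound at 0, 40 or 80 μM, in 10 mM Tris/10 mM NaCl pH 7.0, at room temperature in a 0.1 cm quartz cell. Each spectrum is the average of three scans with the buffer scan subtracted.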

[16] = tested on: K562; assay: Induction of apoptosis in human K562 cells assessed as caspase-3 cleavage at 2.5 uM after 48 hrs by Western blot analysis; assay type: functional, cell-based; method in brief: as §2
[17] = tested on: K562; assay: Induction of apoptosis in human K562 cells assessed as early apoptotic cells at 0.5 uM after 48 hrs by annexin V-FITC/propidium iodide staining-based flow cytometric analysis (reference value: 2.1%); assay type: functional
[18] = tested on: DNA; assay: Binding affinity to calf thymus DNA at 40 to 80 uM by CD spectra analysis; assay type: nucleic-acid assay; conditions: Bos taurus; method in brief: as §3
[19] = tested on: K562; assay: Induction of apoptosis in human K562 cells assessed as activation of caspase-9 after 48 hrs by Western blot analysis; assay type: functional, cell-based; method in brief: as §2

Row | Compound | IC50 [1] [µM] | Kq [2] | IC50 [3] [µM] | other results
1 | c1ccc(COc2c3ccccc3nc3ccccc23)cc1 | > 50 | < 1 ×10⁴ /M | > 50 | –
2 | COc1ccc2nc3cc(Cl)ccc3c(NCCCc3ccccc3)c2c1 | 3.26 | 1.05 ×10⁵ /M | 2.2 | –
3 | COc1ccc2nc3cc(Cl)ccc3c(NCCc3ccccc3)c2c1 | 2.19 | 1.19 ×10⁵ /M | 0.65 | –
4 | Cc1ccc(NC(=O)c2ccc(CN3CCN(C)CC3)cc2)cc1Nc1nccc(-c2cccnc2)n1 [IMATINIB] | – | – | 0.47 | –
5 | Clc1ccc2c(NCc3ccccc3)c3ccccc3nc2c1 | 11.6 | 1.33 ×10⁴ /M | 9.24 | –
6 | COc1cc(C)c2nc3cc(Cl)ccc3c(NCc3ccccc3)c2c1 | 6.05 | 1.11 ×10⁵ /M | 3.09 | –
7 | COc1cc2c(c(OC)c1OC)-c1ccc(OC)c(=O)cc1[C@@H](NC(C)=O)CC2 [COLCHICINE] | 1.8 | – | – | –
8 | Cc1cccc2c(NCc3ccccc3)c3ccccc3nc12 | 3.64 | 6.22 ×10⁴ /M | 4.86 | inhibition [4]: Active
9 | c1ccc(CNc2c3ccccc3nc3ccccc23)cc1 | 6.07 | 3.71 ×10⁴ /M | 5.24 | inhibition [4]: Active
10 | O=C(Nc1c2ccccc2nc2ccccc12)c1ccccc1 | > 50 | < 1 ×10⁴ /M | > 50 | –
11 | COc1ccc2nc3ccccc3c(NCc3ccccc3)c2c1 | 0.89 | 3.5 ×10⁵ /M | 0.54 | Activity [5]: Active; Kb [6]: 1.42 ×10⁵ /M; Activity [7]: 40.44%; Activity [8]: Dose-dependent effect; Activity [9]: 37.09%; Activity [10]: Active; Activity [11]: Active; Activity [12]: 2%; inhibition [4]: Active; Activity [13]: 18.42%; Activity [14]: 32.71%; Activity [15]: inactive; Activity [16]: Active; Activity [17]: 7.23%; Activity [18]: Active; Activity [19]: Dose-dependent effect
12 | COc1ccc2nc3cc(Cl)ccc3c(NCc3ccccc3)c2c1 | 1.4 | 1.97 ×10⁵ /M | 0.65 | –
